Laboratory results taken from ChEMBL document CHEMBL3271979, “Inhibition of solid tumors by nitrosoureas. 1. Lewis lung carcinoma” (1977).
Activity calls are given as the source filed them. The calls are words filed in the database; no cut-off is given here.

Tests used:
Mus musculus [1] = test: Antitumor activity against mouse advanced Lewis lung carcinoma allografted in BDF1 mouse assessed as disease cure at 36 mg/kg, ip administered as single dose on 7th day post-tumor implantation measured for 80 days post-drug treatment; format: functional, organism-based; set-up: dose 36 mg/kg
In short: (§1)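 BDF1 mice (C57Blk/6 × DBA/2) implanted sc by trocar with Lewis lung tumor fragments of about 40 mg, taken only from bacteriologically sterile donor tumors. Mice bearing tumors of about 400 mg (day 6-7) were selected. Each received a single ip dose on day 7, at or below the LD10 in normal mice. Groups were of 10 mice. Tumor weight was taken from calipers as w = ab²/2, measured at least twice weekly. Matched non-tumor mice served as toxicity controls.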

Mus musculus [2] = test: Antitumor activity against mouse advanced Lewis lung carcinoma allografted in BDF1 mouse assessed as disease cure at 54 mg/kg, ip administered as single dose on 7th day post-tumor implantation measured for 80 days post-drug treatment; format: functional, organism-based; set-up: dose 54 mg/kg; in short: as §1
[3] = Antitumor activity against mouse advanced Lewis lung carcinoma allografted in BDF1 mouse assessed as increase in host life span at 36 mg/kg, ip administered as single dose on 7th day post-tumor implantation; format: functional; settings: route intraperitoneal
In short: (§2)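 BDF1 mice (C57Blk/6 × DBA/2) implanted sc by trocar with about 40 mg Lewis lung tumor fragments from bacteriologically sterile donors. Advanced-disease groups held tumors of about 400 mg by day 6-7, sized by caliper (w = ab²/2). Single ip injection on day 7, in water or saline vehicle, at or below the LD10 in normal mice. Tumors measured at least twice weekly.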

[4] = Antitumor activity against mouse advanced Lewis lung carcinoma allografted in BDF1 mouse assessed as increase in host life span at 54 mg/kg, ip administered as single dose on 7th day post-tumor implantation; format: functional; settings: route intraperitoneal; in short: as §2
Mus musculus [5] = test: Antitumor activity against mouse advanced Lewis lung carcinoma allografted in ip dosed BDF1 mouse assessed as complete regression of established tumor administered as single dose on day 6 or 7 post-tumor implantation; format: functional, organism-based; in short: as §1
Mus musculus [6] = test: Antitumor activity against mouse advanced Lewis lung carcinoma allografted in ip dosed BDF1 mouse assessed as disease cure administered as single dose on day 6 or 7 post-tumor implantation; format: functional, organism-based; in short: as §1
[7] = Antitumor activity against mouse early Lewis lung carcinoma allografted in BDF1 mouse assessed as increase in host life span at 57 mg/kg, ip administered as single dose on 1 or 2 days post-tumor implantation; format: functional; settings: route intraperitoneal
In short: (§3)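 BDF1 mice (C57Blk/6 × DBA/2) implanted sc by trocar with ~40 mg Lewis lung tumor fragments from bacteriologically sterile donor tumors. Single ip dose on day 1 or 2, as a solution or suspension in water (CMC or gum acacia) or saline (HPC or Tween 80). Read-out is […]. Same-dose toxicity controls were run in nontumor-bearing mice.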

[8] = Antitumor activity against mouse early Lewis lung carcinoma allografted in BDF1 mouse assessed as increase in host life span at 38 mg/kg, ip administered as single dose on 1 or 2 days post-tumor implantation; format: functional; settings: route intraperitoneal; in short: as §3
[9] = Antitumor activity against mouse early Lewis lung carcinoma allografted in BDF1 mouse assessed as time delay in tumor growth at 57 mg/kg, ip administered as single dose on 1 or 2 days post-tumor implantation; format: functional; settings: route intraperitoneal
In short: (§4)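 BDF1 mice (C57Blk/6 × DBA/2) implanted sc by trocar with ~40 mg Lewis lung tumor fragments from bacteriologically sterile donors. A single ip dose was given on day 1 or 2, as a solution or suspension in water or saline with suspending agent, at ≤0.5 ml. Tumors were measured by caliper at least twice weekly, with weight = ab²/2. Delay was taken as the days for the tumor to reach 1 g.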

[10] = Antitumor activity against mouse early Lewis lung carcinoma allografted in BDF1 mouse assessed as time delay in tumor growth at 38 mg/kg, ip administered as single dose on 1 or 2 days post-tumor implantation; format: functional; settings: route intraperitoneal; in short: as §4
Mus musculus [11] = test: Antitumor activity against mouse advanced Lewis lung carcinoma allografted in BDF1 mouse assessed as disease cure at 55 mg/kg, ip administered as single dose on 7th day post-tumor implantation measured for 80 days post-drug treatment; format: functional, organism-based; set-up: dose 55 mg/kg; in short: as §1
Mus musculus [12] = test: Antitumor activity against mouse advanced Lewis lung carcinoma allografted in BDF1 mouse assessed as complete regression of established tumor at 55 mg/kg, ip administered as single dose on 7th day post-tumor implantation; format: functional, organism-based; set-up: dose 55 mg/kg; in short: as §1
[13] = Antitumor activity against mouse advanced Lewis lung carcinoma allografted in BDF1 mouse assessed as increase in host life span at 55 mg/kg, ip administered as single dose on 7th day post-tumor implantation; format: functional; settings: route intraperitoneal; in short: as §2
[14] = Antitumor activity against mouse early Lewis lung carcinoma allografted in ip dosed BDF1 mouse assessed as disease cure administered as single dose on 1 or 2 days post-tumor implantation measured for 80 days post-drug treatment; format: functional
In short: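 BDF1 mice implanted sc by trocar with ~40 mg Lewis lung fragments from sterile donor tumors. A single ip dose was given on day 1 or 2 after implant, in water or saline vehicle. Cures were scored in animals observed for at least 80 days after treatment. Drug-toxicity controls were matched non-tumor-bearing mice monitored for body weight and deaths.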

[15] = Ratio of ED50 for antitumor activity against mouse L1210 cells allografted in ip dosed mouse to LD10 for mouse
[16] = Antitumor activity against mouse advanced Lewis lung carcinoma allografted in ip dosed BDF1 mouse assessed as increase in host lifespan administered as single dose on day 6 or 7 post-tumor implantation; format: functional
In short: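 Advanced Lewis lung model: about 40 mg fragments implanted sc by trocar into BDF1 mice, and mice with tumors of about 400 mg (day 6-7) selected. Tumor weight from calipers, w = ab²/2. Agent given as one ip dose in distilled water or physiological saline. Nontumor-bearing mice received matching doses as toxicity controls.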

Mus musculus [17] = test: Antitumor activity against mouse advanced Lewis lung carcinoma allografted in BDF1 mouse assessed as complete regression of established tumor at 18 mg/kg, ip administered as single dose on 7th day post-tumor implantation; format: functional, organism-based; set-up: dose 18 mg/kg; in short: as §1
Mus musculus [18] = test: Antitumor activity against mouse advanced Lewis lung carcinoma allografted in BDF1 mouse assessed as complete regression of established tumor at 12 mg/kg, ip administered as single dose on 7th day post-tumor implantation; format: functional, organism-based; set-up: dose 12 mg/kg; in short: as §1
Mus musculus [19] = test: Antitumor activity against mouse advanced Lewis lung carcinoma allografted in BDF1 mouse assessed as disease cure at 18 mg/kg, ip administered as single dose on 7th day post-tumor implantation measured for 80 days post-drug treatment; format: functional, organism-based; set-up: dose 18 mg/kg; in short: as §1
Mus musculus [20] = test: Antitumor activity against mouse advanced Lewis lung carcinoma allografted in BDF1 mouse assessed as disease cure at 12 mg/kg, ip administered as single dose on 7th day post-tumor implantation measured for 80 days post-drug treatment; format: functional, organism-based; set-up: dose 12 mg/kg; in short: as §1
[21] = Antitumor activity against mouse advanced Lewis lung carcinoma allografted in BDF1 mouse assessed as increase in host life span at 18 mg/kg, ip administered as single dose on 7th day post-tumor implantation; format: functional; settings: route intraperitoneal; in short: as §2
[22] = Antitumor activity against mouse advanced Lewis lung carcinoma allografted in BDF1 mouse assessed as increase in host life span at 12 mg/kg, ip administered as single dose on 7th day post-tumor implantation; format: functional; settings: route intraperitoneal; in short: as §2
L1210 = test: Antitumor activity against mouse L1210 cells allografted in ip dosed mouse assessed as disease cure administered as single dose; format: functional, organism-based

COC(=O)[C@H]1CC[C@@H](NC(=O)N(CCCl)N=O)CC1
Activity (Mus musculus [1]): inactive
Activity (Mus musculus [2]): inactive
ILS at 36 mg/kg [3]: 120%
ILS at 54 mg/kg [4]: 100%
inhibition (Mus musculus [5]): Active
Activity (Mus musculus [6]): inactive

O=NN(CCCl)C(=O)N[C@H]1CCCC[C@@H]1Cl (relative stereo)
ILS at 57 mg/kg [7]: 38%
ILS at 38 mg/kg [8]: 43%
Time [9]: 2.5 days
Time [10]: 3.3 days
Activity (Mus musculus [11]): inactive
inhibition (Mus musculus [12]): inactive
ILS at 55 mg/kg [13]: 18%
Activity [14]: 10%
Ratio [15]: 0.6
inhibition (Mus musculus [5]): inactive
Activity (Mus musculus [6]): inactive
ILS [16]: >25%

CC(=O)OC[C@H]1CC[C@H](NC(=O)N(CCCl)N=O)CC1
inhibition (Mus musculus [17]): inactive
inhibition (Mus musculus [18]): inactive
Activity (Mus musculus [19]): inactive
Activity (Mus musculus [20]): inactive
ILS at 18 mg/kg [21]: 65%
ILS at 12 mg/kg [22]: 26%
Activity [14]: 10%
Activity (L1210): inactive
inhibition (Mus musculus [5]): inactive
Activity (Mus musculus [6]): inactive
ILS [16]: >25%
